Source: ChEMBL document CHEMBL1949603, “Discovery of CS-0777: A Potent, Selective, and Orally Active S1P1 Agonist” (ACS Med Chem Lett, 2011)
One block for each compound: values may come before it. Active and inactive are the calls of the source. The rule behind the calls is not given here.

What was measured:
[1] = target: Sphingosine 1-phosphate receptor 5 (Homo sapiens, UniProt Q9H228); test: Agonist activity at human S1P5R; format: functional
[2] = target: Sphingosine 1-phosphate receptor 1 (Rattus norvegicus, UniProt P48303); test: Agonist activity at rat S1P1 receptor expressed in CHO-K1 cells by [35S]GTPgammaS binding assay; format: functional, cell-based
Sphingosine 1-phosphate receptor 1 (Rattus norvegicus, UniProt P48303), sequence (P48303 whole entry): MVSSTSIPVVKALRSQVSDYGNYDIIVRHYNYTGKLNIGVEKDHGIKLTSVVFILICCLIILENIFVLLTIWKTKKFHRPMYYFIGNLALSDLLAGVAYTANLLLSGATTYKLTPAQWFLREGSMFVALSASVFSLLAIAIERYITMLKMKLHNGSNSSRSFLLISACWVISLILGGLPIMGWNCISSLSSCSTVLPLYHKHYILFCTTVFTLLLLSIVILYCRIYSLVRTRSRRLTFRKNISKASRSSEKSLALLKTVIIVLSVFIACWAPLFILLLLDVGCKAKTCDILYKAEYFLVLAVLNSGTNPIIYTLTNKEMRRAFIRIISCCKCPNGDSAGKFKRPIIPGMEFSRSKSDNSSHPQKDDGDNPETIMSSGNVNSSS
How it was run: (§1)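 Agonist-evoked [35S]GTPγS binding was measured on human or rat S1P1 or S1P3 expressed in transfected CHO-K1 cells.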

[3] = target: Sphingosine 1-phosphate receptor 1 (Homo sapiens, UniProt P21453); test: Agonist activity at human S1P1 receptor expressed in CHO-K1 cells by [35S]GTPgammaS binding assay; format: functional, cell-based; how it was run: as §1
Sphingosine 1-phosphate receptor 1 (Homo sapiens, UniProt P21453), sequence (P21453 whole entry): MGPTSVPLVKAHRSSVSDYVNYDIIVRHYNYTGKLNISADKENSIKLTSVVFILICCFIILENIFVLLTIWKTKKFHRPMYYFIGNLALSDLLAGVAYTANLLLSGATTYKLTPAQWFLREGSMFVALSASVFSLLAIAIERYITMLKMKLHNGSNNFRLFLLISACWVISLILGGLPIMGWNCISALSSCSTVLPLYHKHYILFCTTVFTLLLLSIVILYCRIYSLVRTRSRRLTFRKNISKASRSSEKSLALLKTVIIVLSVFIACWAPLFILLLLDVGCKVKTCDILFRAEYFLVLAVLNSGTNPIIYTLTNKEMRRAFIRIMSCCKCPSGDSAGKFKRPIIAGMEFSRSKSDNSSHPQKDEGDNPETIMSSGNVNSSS

Rattus norvegicus [4] = organism: Rattus norvegicus; test: Selectivity ratio of EC50 for rat S1P3R to EC50 for rat S1P1R; how it was run: as §1
[5] = Agonist activity at rat S1P3R expressed in CHO-K1 cells by [35S]GTPgammaS binding assay; format: functional, cell-based; how it was run: as §1
[6] = target: Sphingosine 1-phosphate receptor 2 (Homo sapiens) (UniProt O95136); test: Binding affinity to human S1P2R
Sphingosine 1-phosphate receptor 2 (Homo sapiens), sequence (O95136 whole entry): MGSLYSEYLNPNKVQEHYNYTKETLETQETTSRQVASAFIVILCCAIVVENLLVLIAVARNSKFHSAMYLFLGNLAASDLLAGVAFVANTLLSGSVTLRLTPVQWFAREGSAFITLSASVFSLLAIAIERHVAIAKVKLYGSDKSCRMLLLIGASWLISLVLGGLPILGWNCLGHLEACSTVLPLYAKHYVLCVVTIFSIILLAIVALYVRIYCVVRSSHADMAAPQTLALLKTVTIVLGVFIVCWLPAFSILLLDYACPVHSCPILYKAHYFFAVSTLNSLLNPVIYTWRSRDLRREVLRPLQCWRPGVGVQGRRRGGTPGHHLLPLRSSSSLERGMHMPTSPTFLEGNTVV

[7] = target: Sphingosine 1-phosphate receptor 3 (Homo sapiens, UniProt Q99500); test: Agonist activity at human S1P3R expressed in CHO-K1 cells by [35S]GTPgammaS binding assay; format: functional, cell-based; how it was run: as §1
Sphingosine 1-phosphate receptor 3, sequence (Q99500 whole entry): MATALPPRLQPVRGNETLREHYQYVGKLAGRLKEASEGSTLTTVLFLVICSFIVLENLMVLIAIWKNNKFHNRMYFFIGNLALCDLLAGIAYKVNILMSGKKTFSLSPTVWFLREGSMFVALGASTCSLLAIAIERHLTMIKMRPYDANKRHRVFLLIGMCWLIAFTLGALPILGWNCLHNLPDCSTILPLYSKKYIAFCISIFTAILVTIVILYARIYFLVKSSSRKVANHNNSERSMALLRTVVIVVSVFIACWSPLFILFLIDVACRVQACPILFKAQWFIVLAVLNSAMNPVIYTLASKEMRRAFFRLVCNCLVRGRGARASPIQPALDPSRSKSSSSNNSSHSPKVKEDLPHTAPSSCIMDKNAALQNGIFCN

Homo sapiens = organism: Homo sapiens; test: Selectivity ratio of EC50 for human S1P3R to EC50 for human S1P1R; how it was run: as §1
[8] = Total body clearance in Sprague-Dawley rat at 1 mg/kg, iv; format: ADME, organism-based; design: dose 1 mg/kg, route intravenous; conditions: in vivo
How it was run: (§2)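 Clearance and steady-state volume of distribution were calculated from blood data after intravenous dosing of the parent drug to male Sprague−Dawley rats at 0.1 or 1 mg/kg. Values are mean ± SD of four animals.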

[9] = Half life in Sprague-Dawley rat at 1 mg/kg, po; format: ADME, organism-based; design: dose 1 mg/kg, route oral; conditions: in vivo
How it was run: (§3)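 Male Sprague−Dawley rats given one oral dose of parent drug at 0.1 or 1 mg/kg. Blood levels of parent and phosphate metabolite were measured over time. Bioavailability of the phosphate is the ratio of its AUC after oral dosing to its AUC after intravenous parent dosing at the same dose. Values are mean ± SD of four animals.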

[10] = Total body clearance in Sprague-Dawley rat at 0.1 mg/kg, iv; format: ADME, organism-based; design: dose 0.1 mg/kg, route intravenous; conditions: in vivo; how it was run: as §2
Rattus norvegicus [11] = test: Tmax in Sprague-Dawley rat assessed as CS-0777-phosphate at 0.1 mg/kg, po; format: ADME, organism-based; design: dose 0.1 mg/kg, route oral; conditions: in vivo; how it was run: as §3
Rattus norvegicus [12] = test: Lymphopenic activity in Lewis rat assessed as reduction in blood lymphocyte counts at 1 mg/kg, po after 12 hrs relative to control; format: functional; design: scale not given: the % may be the effect or the level left
How it was run: (§4)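 Lewis rats received one oral dose of 0.1 or 1 mg/kg in 1% MC vehicle. Lymphocytes were counted by automatic hemacytometer and expressed relative to vehicle controls. n = 5 per group, mean ± SE.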

[13] = Half life in Sprague-Dawley rat at 0.1 mg/kg, po; format: ADME, organism-based; design: dose 0.1 mg/kg, route oral; conditions: in vivo; how it was run: as §3
Rattus norvegicus [14] = test: Half life in Sprague-Dawley rat assessed as CS-0777-phosphate at 1 mg/kg, po; format: ADME, organism-based; design: dose 1 mg/kg, route oral; conditions: in vivo; how it was run: as §3
Rattus norvegicus [15] = test: Oral bioavailability in Sprague-Dawley rat assessed as CS-0777-phosphate at 0.1 mg/kg; format: ADME, organism-based; conditions: in vivo; how it was run: as §3
Rattus norvegicus [16] = test: AUC (0 to infinity) in Sprague-Dawley rat assessed as CS-0777-phosphate at 0.1 mg/kg, po; format: ADME, organism-based, Plasma; design: dose 0.1 mg/kg, route oral, time infinity; conditions: in vivo; how it was run: as §3
[17] = Volume of distribution at steady state in Sprague-Dawley rat at 0.1 mg/kg, iv; format: ADME, organism-based; design: dose 0.1 mg/kg, route intravenous; conditions: in vivo, read-out: Vdss; how it was run: as §2
Rattus norvegicus [18] = test: Lymphopenic activity in Lewis rat assessed as recovery of blood lymphocytes at 0.1 mg/kg, po after 48 hrs relative to control; format: functional; how it was run: as §4
Rattus norvegicus [19] = test: Lymphopenic activity in Lewis rat assessed as recovery in blood lymphocyte counts at 1 mg/kg, po after 5 days; format: functional, organism-based; design: dose 1 mg/kg; how it was run: as §4
[20] = Tmax in Sprague-Dawley rat at 0.1 mg/kg, po; format: ADME, organism-based; design: dose 0.1 mg/kg, route oral; conditions: in vivo; how it was run: as §3
[21] = Tmax in Sprague-Dawley rat at 1 mg/kg, po; format: ADME, organism-based; design: dose 1 mg/kg, route oral; conditions: in vivo; how it was run: as §3
[22] = AUC (0 to infinity) in Sprague-Dawley rat at 1 mg/kg, po; format: ADME, organism-based, Plasma; design: time infinity, dose 1 mg/kg, route oral; conditions: blood; how it was run: as §3
[23] = Cmax in Sprague-Dawley rat at 1 mg/kg, po; format: ADME, organism-based; design: dose 1 mg/kg, route oral; conditions: in vivo; how it was run: as §3
[24] = Volume of distribution at steady state in Sprague-Dawley rat at 1 mg/kg, iv; format: ADME, organism-based; design: dose 1 mg/kg, route intravenous; conditions: in vivo, read-out: Vdss; how it was run: as §2
Rattus norvegicus [25] = test: Reduction of cumulative disease score in Lewis rat EAE model at 0.1 mg/kg, po administered daily for 20 days measured after 8 to 21 days relative to control; format: functional, organism-based; design: dose 0.1 mg/kg
How it was run: (§5)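 EAE was induced in 6-week-old female Lewis rats by injecting guinea pig myelin basic protein fragment 68−82 with adjuvant into both hind footpads on day 0. Dosing was oral, daily on days 0–20 (0.01–1 mg/kg). Clinical score (0–6 scale) was recorded daily on days 8–21 and summed to a cumulative score. Analysis used a nonparametric Dunnett test versus vehicle.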

Rattus norvegicus [26] = test: Lymphopenic activity in Lewis rat assessed as recovery of blood lymphocytes at 1 mg/kg, po after 48 hrs relative to control; format: functional; how it was run: as §4
Rattus norvegicus [27] = test: Cmax in Sprague-Dawley rat assessed as CS-0777-phosphate at 0.1 mg/kg, po; format: ADME, organism-based; design: dose 0.1 mg/kg, route oral; conditions: in vivo; how it was run: as §3
Rattus norvegicus [28] = test: AUC (0 to infinity) in Sprague-Dawley rat assessed as CS-0777-phosphate at 1 mg/kg, po; format: ADME, organism-based, Plasma; design: time infinity, dose 1 mg/kg, route oral; conditions: in vivo; how it was run: as §3
[29] = Oral bioavailability in Sprague-Dawley rat at 1 mg/kg; format: ADME, organism-based; conditions: in vivo; how it was run: as §3
Rattus norvegicus [30] = test: Cmax in Sprague-Dawley rat assessed as CS-0777-phosphate at 1 mg/kg, po; format: ADME, organism-based; design: dose 1 mg/kg, route oral; conditions: in vivo; how it was run: as §3
Rattus norvegicus [31] = test: Tmax in Sprague-Dawley rat assessed as CS-0777-phosphate at 1 mg/kg, po; format: ADME, organism-based; design: dose 1 mg/kg, route oral; conditions: in vivo; how it was run: as §3
[32] = Cmax in Sprague-Dawley rat at 0.1 mg/kg, po; format: ADME, organism-based; design: dose 0.1 mg/kg, route oral; conditions: in vivo; how it was run: as §3
Rattus norvegicus [33] = test: Reduction of cumulative disease score in Lewis rat EAE model at 1 mg/kg, po administered daily for 20 days measured after 8 to 21 days relative to control; format: functional, organism-based; design: dose 1 mg/kg; how it was run: as §5
Rattus norvegicus [34] = test: Lymphopenic activity in Lewis rat assessed as recovery in blood lymphocyte counts at 0.1 mg/kg, po after 5 days; format: functional, organism-based; design: dose 0.1 mg/kg; how it was run: as §4
Rattus norvegicus [35] = test: Lymphopenic activity in Lewis rat assessed as reduction in blood lymphocyte counts at 0.1 mg/kg, po after 12 hrs relative to control; format: functional; design: scale not given: the % may be the effect or the level left; how it was run: as §4
Rattus norvegicus [36] = test: Oral bioavailability in Sprague-Dawley rat assessed as CS-0777-phosphate at 1 mg/kg; format: ADME, organism-based; conditions: in vivo; how it was run: as §3
[37] = Oral bioavailability in Sprague-Dawley rat at 0.1 mg/kg; format: ADME, organism-based; conditions: in vivo; how it was run: as §3
[38] = AUC (0 to infinity) in Sprague-Dawley rat at 0.1 mg/kg, po; format: ADME, organism-based, Plasma; design: dose 0.1 mg/kg, route oral, time infinity; conditions: blood; how it was run: as §3
Rattus norvegicus [39] = test: Half life in Sprague-Dawley rat assessed as CS-0777-phosphate at 0.1 mg/kg, po; format: ADME, organism-based; design: dose 0.1 mg/kg, route oral; conditions: in vivo; how it was run: as §3

Sphingosine 1-phosphate receptor 5, sequence (Q9H228 whole entry): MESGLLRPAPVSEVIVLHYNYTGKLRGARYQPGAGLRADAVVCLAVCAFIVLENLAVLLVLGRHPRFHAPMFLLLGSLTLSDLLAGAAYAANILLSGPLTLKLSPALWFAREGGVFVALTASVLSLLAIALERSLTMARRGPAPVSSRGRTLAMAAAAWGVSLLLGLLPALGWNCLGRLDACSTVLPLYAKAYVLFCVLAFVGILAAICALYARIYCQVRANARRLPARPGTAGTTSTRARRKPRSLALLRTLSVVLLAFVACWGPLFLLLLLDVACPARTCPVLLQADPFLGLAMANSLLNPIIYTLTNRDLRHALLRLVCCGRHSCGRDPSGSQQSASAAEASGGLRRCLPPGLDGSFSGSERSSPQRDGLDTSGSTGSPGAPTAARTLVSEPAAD

EC50 [1]: 21 nM
EC50 [2]: 1.8 nM
EC50 [3]: 1.1 nM
Ratio EC50 (Rattus norvegicus [4]): 100
EC50 [5]: 200 nM
Activity [6]: inactive
EC50 [7]: 350 nM
Ratio EC50 (Homo sapiens): 320
SMILES: Cc1ccc(CCCC(=O)c2ccc(CC[C@@](C)(N)COP(=O)(O)O)n2C)cc1

EC50 [2]: 0.29 nM
EC50 [5]: 1.3 nM
Activity [6]: inactive
SMILES: CCCCCCCCc1ccc(CC[C@](N)(CO)COP(=O)(O)O)cc1 [FTY720-P]

clearance [8]: 33.7 mL/min/kg
half-life [9]: 10.4 h
clearance [10]: 38 mL/min/kg
Tmax (Rattus norvegicus [11]): 9.5 h
half-life [13]: 5.4 h
t1/2 (Rattus norvegicus [14]): 11.6 h
F (Rattus norvegicus [15]): 80.6%
AUC (Rattus norvegicus [16]): 686 ng·h/mL
Vd [17]: 17.1 L/kg
Tmax [20]: 4.75 h
Tmax [21]: 3.25 h
AUC(0-inf) [22]: 346 ng·h/mL
Cmax [23]: 18.2 ng/mL
Vd [24]: 18.1 L/kg
Cmax (Rattus norvegicus [27]): 26.4 ng/mL
AUC (Rattus norvegicus [28]): 6280 ng·h/mL
bioavailability [29]: 69.5%
Cmax (Rattus norvegicus [30]): 220 ng/mL
Tmax (Rattus norvegicus [31]): 9 h
Cmax [32]: 1.89 ng/mL
F (Rattus norvegicus [36]): 90.8%
bioavailability [37]: 72.2%
AUC(0-inf) [38]: 31.7 ng·h/mL
t1/2 (Rattus norvegicus [39]): 10.9 h
SMILES: Cc1ccc(CCCC(=O)c2ccc(CC[C@@](C)(N)CO)n2C)cc1
Activity (Rattus norvegicus [12]): 18.4%
Activity (Rattus norvegicus [18]): 71.5%
Activity (Rattus norvegicus [19]): inactive
Activity (Rattus norvegicus [25]): Active
Activity (Rattus norvegicus [26]): 30.1%
Activity (Rattus norvegicus [33]): Active
Activity (Rattus norvegicus [34]): inactive
Activity (Rattus norvegicus [35]): 27.4%
